Bioassay records from PubChem.
This is a sample that favours compounds with a hit; in the whole collection about 3.3% have one here.
HEK293 NFkB inh – inhibitors of the PMA/ionomycin-induced NF-kB reporter in HEK293 cells. HEK-293 NF-kB luciferase reporter, luminescence. inhibition, % at 3 µM. 62,000 compounds, 0.21% hits;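 active = inhibition above the mean of all tested compounds plus 3 SD, cut at about 40% in these data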;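 note: 0% = stimulated DMSO wells and 100% = 10 µM reference inhibitor 5653914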
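Signal: luciferase luminescence; Material: HEK-293 cells with stable firefly luciferase reporter driven by four HIV NF-kB elements; Probe or stimulus: PMA with ionomycin; Replication: tested once; Times: 1 h compound pretreatment, then 16 h stimulation at 37 °C, 5% CO2; Benchmarks: DMSO and 10 µM reference inhibitor; Evaluation: per-plate % inhibition versus controls.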
Jurkat viability – reduces viability or proliferation of Jurkat cells; Jurkat E6.1 viability, ATP luminescence, 48 h; inhibition, % at 4 µM; 56,000 compounds, 1.2% hits;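 active = inhibition above the mean inhibition of all tested compounds plus 3 SD, cut at about 28% in these data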
5HT1a ag – 5-HT1a (human) receptor agonism; CHO 5-HT1a Ga15 NFAT-bla reporter, FRET ratio; 0% basal, 100% maximal reference agonist; activation, % at 10 µM; 65,000 compounds, 0.56% hits;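 active = activation above the screen-wide mean activation plus 3 SD, cut at about 19% in these data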;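 note: 0% = DMSO wells and 100% = 5-CT at EC100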
HTR1E agonist – 5-HT1E (human) receptor agonism; P28566; CHO 5-HT1E Ga15 NFAT-bla reporter, FRET; 0% DMSO wells, 100% control agonist wells; activation, % at 6 µM; 65,000 compounds, 0.69% hits; AID 574;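 active = activation above a set limit, the screen-wide mean activation plus 3 SD, cut at about 8.5% in these data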;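 note: 100% = positive control agonist at 1 µM giving full maximal response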
Target sequence (P28566 whole entry, looked up): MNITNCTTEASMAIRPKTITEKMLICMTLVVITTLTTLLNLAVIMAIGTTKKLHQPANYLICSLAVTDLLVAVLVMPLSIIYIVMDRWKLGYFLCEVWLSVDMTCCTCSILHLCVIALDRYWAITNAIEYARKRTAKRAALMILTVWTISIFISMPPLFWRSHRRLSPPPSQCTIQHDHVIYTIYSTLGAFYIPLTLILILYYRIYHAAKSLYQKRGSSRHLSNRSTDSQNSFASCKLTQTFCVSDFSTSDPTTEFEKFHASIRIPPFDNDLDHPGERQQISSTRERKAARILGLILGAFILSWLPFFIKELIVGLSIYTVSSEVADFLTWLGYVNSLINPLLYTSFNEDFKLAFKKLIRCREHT
5HT1E antag – antagonists of human 5-HT1E serotonin receptor. P28566. CHO 5-HT1E Ga15 NFAT-bla reporter, FRET, antagonist. inhibition, % at 6 µM. 65,000 compounds, 0.99% hits. AID 571;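 active = inhibition above a set limit, the mean inhibition across every tested compound plus 3 SD, cut at about 29% in these data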;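 note: signal is the 460 over 535 nm emission ratio of beta-lactamase substrate; 0% = agonist plus DMSO wells and 100% = wells without agonist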
5HT1a antag – antagonists of human 5-HT1a serotonin receptor; 62,000 compounds, 0.68% hits; CHO 5-HT1a Ga15 NFAT-bla reporter, antagonist mode; inhibition, % at 10 µM; AID 612;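 active = inhibition above the mean of all tested compounds plus 3 SD, cut at about 43% in these data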;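 note: receptor stimulated by 5-CT agonist at 100 nM near EC80; beta-lactamase reporter measured by ratiometric fluorescence of a cleavable substrate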
The depositor's hits bear a star.

How did CCCCCOc1ccc(C(=O)NC(CCC)C(=O)O)cc1 (configuration not stated) do in these assays?
HEK293 NFkB inh: 12; Jurkat viability: 1; 5HT1a ag: -2; HTR1E agonist: 1; 5HT1E antag: -1; 5HT1a antag: -9

How did CC1(C)Cc2c(c(=S)nc(-c3ccccc3)n2CCOCCO)CO1 do in these assays?
HEK293 NFkB inh: 1; 5HT1a ag: 0; HTR1E agonist: 18*; 5HT1E antag: 7; 5HT1a antag: -20

Results for COC(=O)COc1ccc(S(=O)(=O)Nc2ccc(NC(C)=O)cc2)cc1C ?
HEK293 NFkB inh: 2; Jurkat viability: -8; 5HT1a ag: 0; HTR1E agonist: 0; 5HT1E antag: 0; 5HT1a antag: -10

What do the screens show for `Cc1ccccc1OCc1nc(-c2ccc(NC(=O)c3ccc4c(c3)OCO4)cc2)no1`?
HEK293 NFkB inh: 9; Jurkat viability: 7; 5HT1a ag: 2; HTR1E agonist: 9.2*; 5HT1E antag: 21; 5HT1a antag: 16

Results for Cc1nc(N2CCN(C)CC2)[nH]c(=O)c1Cc1cccc2ccccc12 ?
HEK293 NFkB inh: 4; Jurkat viability: 7; 5HT1a ag: -6; HTR1E agonist: 1; 5HT1E antag: 10; 5HT1a antag: 1

Results for CCN1CCn2c1nc(N1CCCCC1)nc2=O ?
HEK293 NFkB inh: -13; Jurkat viability: -4; 5HT1a ag: 1; HTR1E agonist: 9.4*; 5HT1E antag: -9; 5HT1a antag: 7

What do the screens show for `Cn1c(NC(=O)c2cccc(Cn3cc(Cl)cn3)c2)nc2ccccc21`?
HEK293 NFkB inh: -20; Jurkat viability: 2; 5HT1a ag: 1; HTR1E agonist: 2; 5HT1E antag: -10; 5HT1a antag: 16

Results for CC(=O)Nc1ccccc1N(C)S(=O)(=O)c1ccc(C)cc1 ?
HEK293 NFkB inh: 18; Jurkat viability: 45*; 5HT1a ag: 0; HTR1E agonist: 0; 5HT1E antag: 6; 5HT1a antag: 7

Results for CCC(COC(=O)Nc1cccc(C)c1)NC(=O)OCC(C)C (configuration not stated) ?
HEK293 NFkB inh: 1; Jurkat viability: -7; 5HT1a ag: -4; HTR1E agonist: -1; 5HT1E antag: 0; 5HT1a antag: 20

Results for CCCC(c1nnnn1CC1CCCO1)N1CCN(c2cc(Cl)ccc2C)CC1 (configuration not stated) ?
HEK293 NFkB inh: 12; Jurkat viability: 3; 5HT1a ag: 1; HTR1E agonist: 5; 5HT1E antag: 3; 5HT1a antag: 33

What do the screens show for `CCCCCn1c(CN2CCN(c3cc(Cl)ccc3C)CC2)nc2c1c(=O)[nH]c(=O)n2C`?
HEK293 NFkB inh: 17; Jurkat viability: 5; 5HT1a ag: -1; HTR1E agonist: -1; 5HT1E antag: 0; 5HT1a antag: -4

What do the screens show for `COc1cc2c(cc1OC)C(COc1ccc3c(C)cc(=O)oc3c1)N(C(=O)c1ccco1)CC2` (configuration not stated)?
HEK293 NFkB inh: 12; 5HT1a ag: 2; HTR1E agonist: 0; 5HT1E antag: 30*; 5HT1a antag: 6

Results for CCOC(=O)c1[nH]c2c(c1C)C(=O)CC(c1ccc(OCC)c(OC)c1)C2 (configuration not stated) ?
HEK293 NFkB inh: 16; 5HT1a ag: 1; HTR1E agonist: 1; 5HT1E antag: -5; 5HT1a antag: -1

Results for COC(=O)c1[nH]c2cc(OC)c(OC)cc2c1NC(=O)CN1CCN(Cc2ccccc2)CC1 ?
HEK293 NFkB inh: -9; Jurkat viability: 6; 5HT1a ag: 1; HTR1E agonist: 0; 5HT1E antag: 39*; 5HT1a antag: 7

What do the screens show for `COc1ccc(C(O)c2nc3ccccc3n2C)cc1OC` (configuration not stated)?
HEK293 NFkB inh: 20; Jurkat viability: 54*; 5HT1a ag: -3; HTR1E agonist: 1; 5HT1E antag: -6; 5HT1a antag: 3

What do the screens show for `O=C(OC(C(=O)NCC1CCCO1)c1ccccn1)c1cccs1` (configuration not stated)?
HEK293 NFkB inh: 13; 5HT1a ag: 0; HTR1E agonist: 0; 5HT1E antag: -1; 5HT1a antag: 1

What do the screens show for `O=C1CC(c2cccnc2)c2cc3c(cc2N1)OCCO3` (configuration not stated)?
HEK293 NFkB inh: 15; Jurkat viability: -5; 5HT1a ag: -1; HTR1E agonist: -1; 5HT1E antag: 9; 5HT1a antag: -2

What do the screens show for `Cn1c(=O)c2sccc2n2c(CCCC(=O)NCc3ccc4c(c3)OCO4)nnc12`?
HEK293 NFkB inh: 14; 5HT1a ag: 0; HTR1E agonist: 0; 5HT1E antag: 9; 5HT1a antag: 13

How did COc1ccc(CN2CCN(C(=O)c3cccs3)CC2)c(OC)c1OC do in these assays?
HEK293 NFkB inh: 6; Jurkat viability: 0; 5HT1a ag: 1; HTR1E agonist: 6; 5HT1E antag: 8; 5HT1a antag: -3

How did COc1ccc(Cl)cc1NS(=O)(=O)c1ccc(S(=O)(=O)N2CCCC2)cc1 do in these assays?
HEK293 NFkB inh: 5; Jurkat viability: 3; 5HT1a ag: -2; HTR1E agonist: 0; 5HT1E antag: 6; 5HT1a antag: 10

How did COc1ccc(-c2nnc3n2N=C(c2cccc(Br)c2)CS3)cc1OC do in these assays?
HEK293 NFkB inh: 15; Jurkat viability: -5; 5HT1a ag: 2; HTR1E agonist: 0; 5HT1E antag: 19; 5HT1a antag: -7

How did O=C(Nc1nc(-c2ccccc2)cs1)C1CCCN(S(=O)(=O)c2ccccc2)C1 (configuration not stated) do in these assays?
HEK293 NFkB inh: 11; Jurkat viability: 39*; 5HT1a ag: 0; HTR1E agonist: 0; 5HT1E antag: -2; 5HT1a antag: -18

How did COc1cccc(C(=O)Cn2c(=N)n(C)c3ccccc32)c1 do in these assays?
HEK293 NFkB inh: -62; Jurkat viability: 0; 5HT1a ag: 0; HTR1E agonist: 1; 5HT1E antag: 11; 5HT1a antag: 47*

How did C=CCN1C(=Nc2cccnc2)SCC1(O)c1ccc(C)cc1 (configuration not stated) do in these assays?
HEK293 NFkB inh: 1; Jurkat viability: 39*; 5HT1a ag: -3; HTR1E agonist: 0; 5HT1E antag: 11; 5HT1a antag: 9

How did Cc1ccc(C2C(C(=O)c3sc(C)nc3C)=C(O)C(=O)N2CCCN(C)C)o1 (configuration not stated) do in these assays?
HEK293 NFkB inh: 7; Jurkat viability: -2; 5HT1a ag: 1; HTR1E agonist: 0; 5HT1E antag: -3; 5HT1a antag: -7

What do the screens show for `Cc1cc(Nc2nc3c(c(=O)n(C)c(=O)n3C)n2C)n(-c2ccccc2)n1`?
HEK293 NFkB inh: 2; Jurkat viability: -2; 5HT1a ag: 0; HTR1E agonist: 0; 5HT1E antag: 1; 5HT1a antag: 3

How did Cc1sc2ncnc(SC(C)C#N)c2c1C (configuration not stated) do in these assays?
HEK293 NFkB inh: 7; Jurkat viability: 1; 5HT1a ag: -3; HTR1E agonist: 0; 5HT1E antag: 31*; 5HT1a antag: -6

How did C=CCNc1nc2c(c(=O)n(C)c(=O)n2C)n1CCCCCC do in these assays?
HEK293 NFkB inh: 19; Jurkat viability: 82*; 5HT1a ag: 5; HTR1E agonist: 0; 5HT1E antag: 9; 5HT1a antag: 8
